Measurements from ChEMBL document CHEMBL1156765, “Novel organic proteasome inhibitors identified by virtual and in vitro screening” (J Med Chem, 2010).
Active and inactive are the calls of the source. No cut-off for these calls is given here.

Tests used:
Oryctolagus cuniculus [1] = species: Oryctolagus cuniculus; experiment: Inhibition of chymotrypsin-like activity of rabbit 20S proteasome at 50 uM at pH 8 after 15 mins
Outline: (§1)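 Rabbit 20S proteasome held with inhibitor for 15 min at pH 8, 37 °C. The matching fluorogenic substrate was then added to read the remaining chymotrypsin-like, post-acid or trypsin-like activity. Results are reported as IC50, or as % inhibition at a single inhibitor concentration of 50 or 100 μM.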

[2] = Inhibition of post-acid activity of rabbit 20S proteasome at pH 8 after 15 mins; set-up: species or system Oryctolagus cuniculus; outline: as §1
HeLa = experiment: Cytotoxicity against human HeLa cells after 48 hrs by XTT assay; assay type: functional, cell-based
HEK293 = experiment: Cytotoxicity against human HEK293 cells after 48 hrs by XTT assay; assay type: functional, cell-based; conditions: HEK293, 48 h
[3] = Inhibition of chymotrypsin-like activity of rabbit 20S proteasome at pH 8 after 15 mins; set-up: species or system Oryctolagus cuniculus; outline: as §1
Oryctolagus cuniculus [4] = species: Oryctolagus cuniculus; experiment: Inhibition of post-acid activity of rabbit 20S proteasome at 50 uM at pH 8 after 15 mins; outline: as §1
[5] = Inhibition of trypsin-like activity of rabbit 20S proteasome at pH 8 after 15 mins; set-up: species or system Oryctolagus cuniculus; outline: as §1
Oryctolagus cuniculus [6] = species: Oryctolagus cuniculus; experiment: Inhibition of post-acid activity of rabbit 20S proteasome at 100 uM at pH 8 after 15 mins; outline: as §1
[7] = target: T1, Calpain-1 catalytic subunit (Homo sapiens) (UniProt P07384); experiment: Inhibition of cytosolic calpain 1 at 50 uM at pH 7.2
T1 sequence (whole entry): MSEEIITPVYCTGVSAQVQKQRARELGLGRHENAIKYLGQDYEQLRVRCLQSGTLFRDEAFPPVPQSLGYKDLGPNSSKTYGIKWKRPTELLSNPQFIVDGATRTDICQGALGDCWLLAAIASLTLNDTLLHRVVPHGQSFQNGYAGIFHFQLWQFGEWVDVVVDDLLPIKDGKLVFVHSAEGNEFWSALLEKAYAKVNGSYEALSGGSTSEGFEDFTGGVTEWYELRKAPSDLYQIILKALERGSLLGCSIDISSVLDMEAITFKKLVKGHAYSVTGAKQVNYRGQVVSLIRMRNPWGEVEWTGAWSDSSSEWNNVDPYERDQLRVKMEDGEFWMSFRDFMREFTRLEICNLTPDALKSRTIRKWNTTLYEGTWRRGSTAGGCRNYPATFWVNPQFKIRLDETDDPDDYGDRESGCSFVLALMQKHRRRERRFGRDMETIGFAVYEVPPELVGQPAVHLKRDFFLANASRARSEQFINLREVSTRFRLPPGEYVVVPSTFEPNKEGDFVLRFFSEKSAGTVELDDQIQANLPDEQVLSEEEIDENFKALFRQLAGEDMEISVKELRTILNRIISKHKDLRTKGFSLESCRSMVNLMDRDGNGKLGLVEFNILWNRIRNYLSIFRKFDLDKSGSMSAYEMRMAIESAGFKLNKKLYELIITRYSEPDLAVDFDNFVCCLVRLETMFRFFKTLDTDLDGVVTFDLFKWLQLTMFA

[8] = target: T1, Calpain-1 catalytic subunit (Homo sapiens); experiment: Inhibition of cytosolic calpain 1 at 100 uM at pH 7.2
Oryctolagus cuniculus [9] = species: Oryctolagus cuniculus; experiment: Inhibition of trypsin-like activity of rabbit 20S proteasome at 50 uM at pH 8 after 15 mins; outline: as §1
Oryctolagus cuniculus [10] = species: Oryctolagus cuniculus; experiment: Inhibition of trypsin-like activity of rabbit 20S proteasome at 100 uM at pH 8 after 15 mins; outline: as §1
Oryctolagus cuniculus [11] = species: Oryctolagus cuniculus; experiment: Inhibition of chymotrypsin-like activity of rabbit 20S proteasome at 100 uM at pH 8 after 15 mins; outline: as §1

With `COc1ccc(N2CCN(C(=O)COc3ccc(C(C)(C)C)cc3)CC2)c([N+](=O)[O-])c1` the inhibition (Oryctolagus cuniculus [1]) was 40% and the IC50 [2] was “Not Active”.
With `CC(=O)NS(=O)(=O)c1ccc(NC(=O)c2cc(-c3ccc(Cl)s3)nc3ccccc23)cc1` the EC50 (HeLa) was 100 µM and the EC50 (HEK293) was 75 µM.
In the case of `CC(C)(C)c1ccc(/C=C/C(=O)N2CCN(c3ccc([N+](=O)[O-])cc3)CC2)cc1`, the IC50 [3] is reported as “Not Active”, the inhibition (Oryctolagus cuniculus [4]) is reported as 52% and the IC50 [5] is reported as “Not Active”.
With `CC(C)(C)c1ccc(C(=O)Nc2ccc(S(=O)(=O)N3CCCCCC3)cc2)cc1` the IC50 ([3]; read-out: IC50) was greater than 50 µM and the inhibition (Oryctolagus cuniculus [6]) was 63%.
With `Cc1ccc(-c2nnc(Nc3ccccc3)c3ccccc23)cc1S(=O)(=O)NCC1CCCO1` (stereo not drawn) the IC50 [3] was “Not Active” and the inhibition (Oryctolagus cuniculus [4]) was 52%.
For `CCCN(CCC)S(=O)(=O)c1ccc(NC(=O)c2ccc(C(C)(C)C)cc2)cc1`, the IC50 ([3]; read-out: IC50) was 18.9 µM, the IC50 ([2]; read-out: IC50) was 8 µM and the Activity [7] was “inactive”. For the same compound, the Activity [8] was “inactive”, the EC50 (HeLa) was 9 µM and the EC50 (HEK293) was less than 5 µM.
`Cc1ccc(-c2nnc(Nc3cccc(O)c3)c3ccccc23)cc1S(=O)(=O)NC(C)(C)C` gave an IC50 ([3]; read-out: IC50) of 28.3 µM, an inhibition (Oryctolagus cuniculus [4]) of 29% and an inhibition (Oryctolagus cuniculus [9]) of 44%. The EC50 (HEK293) was 10.4 µM.
For `CCOc1ccc(-c2cc(C(=O)Nc3ccc(S(=O)(=O)NC(C)=O)cc3)c3ccccc3n2)cc1`, the IC50 [3] was “Not Active”, the inhibition (Oryctolagus cuniculus [6]) was 42% and the inhibition (Oryctolagus cuniculus [9]) was 45%.
With `CC(C)(C)c1ccc(OCC(=O)N2CCN(c3ccc([N+](=O)[O-])cc3)CC2)c(Br)c1` the IC50 [3] was “Not Active”, the inhibition (Oryctolagus cuniculus [4]) was 49% and the IC50 [5] was “Not Active”.
In the case of `O=C(Nc1ccc(S(=O)(=O)NCc2ccccc2)cc1)c1cc(-c2cccs2)nc2ccccc12`, the inhibition (Oryctolagus cuniculus [1]) is reported as 70.1% and the IC50 [2] is reported as “Not Active”.
`C=CCN(CC=C)S(=O)(=O)c1ccc(NC(=O)c2ccc(C(C)(C)C)cc2)cc1` showed an IC50 ([3]; read-out: IC50) of 1.9 µM, an IC50 ([2]; read-out: IC50) of 10 µM and an IC50 ([5]; read-out: IC50) of 4.5 µM. The Activity [7] was “inactive”, the Activity [8] was “inactive” and the EC50 (HeLa) was 12.3 µM. It also gave an EC50 (HEK293) of 9.7 µM.
With `COc1ccc(N2CCN(C(=S)Nc3ccc([N+](=O)[O-])cc3)CC2)cc1` the IC50 ([3]; read-out: IC50) was 10.8 µM, the IC50 ([2]; read-out: IC50) was 9 µM and the EC50 (HEK293) was 50 µM.
For `CCc1ccc(-c2cc(C(=O)Nc3ccc(S(=O)(=O)NC(C)=O)cc3)c3ccccc3n2)cc1`, the IC50 [3] was “Not Active”, the inhibition (Oryctolagus cuniculus [6]) was 45% and the IC50 ([5]; read-out: IC50) was 25.6 µM.
For `CCOC(=O)CNS(=O)(=O)c1cc(-c2nnc(Nc3cccc(O)c3)c3ccccc23)ccc1C`, the inhibition (Oryctolagus cuniculus [1]) was 35%, the IC50 ([2]; read-out: IC50) was 39 µM and the inhibition (Oryctolagus cuniculus [10]) was 63%. The EC50 (HEK293) was 13.9 µM.
For `COc1ccc(NC(=O)C23CC4CC(C2)CC(C(=O)Nc2ccc(OC)cc2)(C4)C3)cc1`, the IC50 ([3]; read-out: IC50) was 11.7 µM and the IC50 ([2]; read-out: IC50) was 12.4 µM.
For `Cc1ccccc1C(=O)Nc1ccc(S(=O)(=O)NCc2ccccc2)cc1`, the IC50 [3] was “Not Active”, the inhibition (Oryctolagus cuniculus [4]) was 54% and the inhibition (Oryctolagus cuniculus [10]) was 13%.
Work on `COc1ccc(NC(=O)C23CC4CC(C2)CC(c2ccc(C)cc2)(C4)C3)cc1` yielded an IC50 ([3]; read-out: IC50) of 26.2 µM and an IC50 ([2]; read-out: IC50) of 50 µM.
With `Cc1ccc(-c2nnc(Nc3cccc(O)c3)c3ccccc23)cc1S(=O)(=O)NC(C)(C)CO` the IC50 ([3]; read-out: IC50) was 35.4 µM, the IC50 ([2]; read-out: IC50) was 14.8 µM and the IC50 ([5]; read-out: IC50) was 67.8 µM.
In the case of `CCN(CC)S(=O)(=O)c1ccc(NC(=O)c2ccc(C(C)(C)C)cc2)cc1`, the inhibition (Oryctolagus cuniculus [11]) is reported as 87% and the IC50 ([2]; read-out: IC50) is reported as greater than 25 µM.
